# Data published in ChEMBL document CHEMBL3259658, “Discovery of BI 224436, a Noncatalytic Site Integrase Inhibitor (NCINI) of HIV-1” (ACS Med Chem Lett, 2014).
# Columns and labels:
# [1] = system: Human immunodeficiency virus 1; test: Antiviral activity against HIV1 HxB2 harboring integrase A124/T125 mutant by cell based luciferase reporter gene assay; format: functional, organism-based; settings: Human immunodeficiency virus 1, HxB2
# How it was run: (§1)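 Cell-based luciferase reporter gene assay of HIV-1 replication. Virus was HxB2 (IN A124/T125), wild-type NL4.3 (T124/T125), or recombinant NL4.3 carrying IN variants A124/T125, A124/A125, N124/T125, N124/A125 or T124/A125 (T125A). EC50 is the mean of at least two experiments. Where three or more experiments were run, relative SD was 12–43%.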
# [2] = target: T1, Human immunodeficiency virus type 1 integrase (Human immunodeficiency virus 1, UniProt Q7ZJM1); test: Inhibition of HIV1 integrase by LTR cleavage assay
# T1 sequence (Q7ZJM1 whole entry): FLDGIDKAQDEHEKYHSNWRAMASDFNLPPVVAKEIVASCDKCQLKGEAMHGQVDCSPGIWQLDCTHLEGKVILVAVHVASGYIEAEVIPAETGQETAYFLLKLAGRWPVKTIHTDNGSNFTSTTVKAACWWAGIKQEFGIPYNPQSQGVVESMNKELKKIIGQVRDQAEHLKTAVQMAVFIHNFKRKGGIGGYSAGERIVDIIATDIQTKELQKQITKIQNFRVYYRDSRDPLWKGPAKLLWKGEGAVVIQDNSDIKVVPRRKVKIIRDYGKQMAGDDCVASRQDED
# [3] = target: T1, Human immunodeficiency virus type 1 integrase; test: Binding affinity to HIV1 integrase by displacement assay; settings: read-out: Kd(app)
# How it was run: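 The displacement assay against HIV-1 integrase gives the value as an apparent dissociation constant (Kd-app).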
# [4] = system: Human immunodeficiency virus 1; test: Antiviral activity against HIV1 NL4.3 harboring integrase T124/A125 mutant by cell based luciferase reporter gene assay; format: functional, organism-based; settings: Human immunodeficiency virus 1, NL4.3; how it was run: as §1
# [5] = system: Human immunodeficiency virus 1; test: Ratio of EC50 for HIV1 NL4.3 harboring integrase T124/A125 mutant to EC50 for HIV1 HxB2 harboring integrase A124/T125 mutant
# [6] = Half life in human liver microsomes; format: ADME
# [7] = system: Human immunodeficiency virus 1; test: Antiviral activity against HIV1 NL4.3 harboring integrase T125A mutant by cell based luciferase reporter gene assay in presence of 50% human serum; format: functional; design: reference not given here
# How it was run: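 Luciferase reporter gene assay with recombinant NL4.3 carrying the IN T125A substitution. […] Each value is the mean of at least two experiments.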
# [8] = system: Human immunodeficiency virus 1; test: Antiviral activity against HIV1 NL4.3 harboring integrase T124/T125 mutant by cell based luciferase reporter gene assay; format: functional, organism-based; settings: Human immunodeficiency virus 1, NL4.3; how it was run: as §1
# [9] = system: Human immunodeficiency virus 1; test: Antiviral activity against HIV1 NL4.3 harboring integrase A124/T125 mutant by cell based luciferase reporter gene assay; format: functional, organism-based; settings: Human immunodeficiency virus 1, NL4.3; how it was run: as §1
# [10] = system: Human immunodeficiency virus 1; test: Antiviral activity against HIV1 NL4.3 harboring integrase A124/A125 mutant by cell based luciferase reporter gene assay; format: functional, organism-based; settings: Human immunodeficiency virus 1, NL4.3; how it was run: as §1
# [11] = system: Human immunodeficiency virus 1; test: Antiviral activity against HIV1 NL4.3 harboring integrase N124/T125 mutant by cell based luciferase reporter gene assay; format: functional, organism-based; settings: Human immunodeficiency virus 1, NL4.3; how it was run: as §1
# [12] = system: Human immunodeficiency virus 1; test: Antiviral activity against HIV1 NL4.3 harboring integrase N124/A125 mutant by cell based luciferase reporter gene assay; format: functional, organism-based; settings: Human immunodeficiency virus 1, NL4.3; how it was run: as §1
# [13] = Half life in rat liver microsomes; format: ADME
# [14] = Apparent permeability across human Caco2 cells; format: ADME, cell-based; settings: Caco-2
# Cytochrome P450 3A4 = Cytochrome P450 3A4 (Homo sapiens, UniProt P08684); test: Inhibition of CYP3A4 (unknown origin); format: ADME
# Chain of Cytochrome P450 3A4 (P08684 whole entry): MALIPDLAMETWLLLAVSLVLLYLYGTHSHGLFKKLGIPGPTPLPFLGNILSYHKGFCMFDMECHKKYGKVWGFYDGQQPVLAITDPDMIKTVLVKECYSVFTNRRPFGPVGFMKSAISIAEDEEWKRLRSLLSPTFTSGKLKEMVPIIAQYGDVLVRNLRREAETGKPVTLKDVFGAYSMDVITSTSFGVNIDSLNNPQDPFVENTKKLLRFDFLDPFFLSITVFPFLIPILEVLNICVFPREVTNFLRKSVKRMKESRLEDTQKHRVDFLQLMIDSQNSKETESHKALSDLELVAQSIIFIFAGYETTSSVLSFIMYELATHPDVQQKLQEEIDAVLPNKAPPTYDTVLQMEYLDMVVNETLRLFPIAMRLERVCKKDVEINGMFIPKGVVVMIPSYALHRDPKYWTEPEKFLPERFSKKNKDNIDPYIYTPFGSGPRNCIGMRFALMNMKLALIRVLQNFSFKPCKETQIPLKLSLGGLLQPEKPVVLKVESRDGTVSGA
# Cytochrome P450 2D6 = Cytochrome P450 2D6 (Homo sapiens, UniProt P10635); test: Inhibition of CYP2D6 (unknown origin); format: ADME
# Chain of Cytochrome P450 2D6 (P10635 whole entry): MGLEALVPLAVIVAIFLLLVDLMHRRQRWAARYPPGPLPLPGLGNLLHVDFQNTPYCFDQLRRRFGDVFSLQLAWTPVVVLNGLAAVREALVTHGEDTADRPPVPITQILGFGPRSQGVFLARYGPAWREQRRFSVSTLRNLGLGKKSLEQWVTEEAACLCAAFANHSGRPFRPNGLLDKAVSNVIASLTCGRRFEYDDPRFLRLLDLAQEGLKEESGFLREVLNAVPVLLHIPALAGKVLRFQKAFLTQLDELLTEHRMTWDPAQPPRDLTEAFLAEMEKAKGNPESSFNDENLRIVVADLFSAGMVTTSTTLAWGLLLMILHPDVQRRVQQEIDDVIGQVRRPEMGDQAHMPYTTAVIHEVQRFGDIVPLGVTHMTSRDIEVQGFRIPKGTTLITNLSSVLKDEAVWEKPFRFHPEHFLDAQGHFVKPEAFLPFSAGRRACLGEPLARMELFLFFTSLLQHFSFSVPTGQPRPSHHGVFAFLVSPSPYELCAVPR
# [15] = Solubility of the compound at pH 6.8; format: physicochemical; settings: buffer
# How it was run: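 Solubility was measured at pH 6.8 on the amorphous powder form of the compound.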
# [16] = Half life in rat at 0.2 mg/kg, iv and 0.4 mg/kg, po; format: ADME, organism-based; settings: in vivo
# [17] = Oral bioavailability in rat at 0.4 mg/kg; format: ADME, organism-based; settings: in vivo
SMILES,EC50 [1] [nM],Kd [3] [nM],EC50 [4] [nM],also measured
Cc1nc2ccc(Cl)cc2c(-c2ccccc2)c1CC(=O)O,> 40000,,,
Cc1nc2ccc(Br)cc2c(-c2ccccc2)c1CC(=O)O,> 33000,,,
Cc1ccc(-c2c(CC(=O)O)c(C)nc3ccc(Br)cc23)cc1,20000,,,IC50 [2]: 350 nM
Cc1nc2ccc(Br)cc2c(-c2ccc(Cl)cc2)c1CC(=O)O,16000,,,IC50 [2]: 270 nM
Cc1nc2ccccc2c(-c2ccc(Cl)cc2)c1CC(=O)O,> 43000,,,
Cc1nc2ccc(Br)cc2c(-c2ccc(Cl)cc2)c1C(C)C(=O)O (configuration not stated),13000,,,IC50 [2]: 310 nM
CCCC(C(=O)O)c1c(C)nc2ccc(Br)cc2c1-c1ccc(Cl)cc1 (configuration not stated),920,,,IC50 [2]: 77 nM
COC(C(=O)O)c1c(C)nc2ccc(Br)cc2c1-c1ccc(Cl)cc1 (configuration not stated),990,,,IC50 [2]: 40 nM
CO[C@@H](C(=O)O)c1c(C)nc2ccc(Br)cc2c1-c1ccc(Cl)cc1,47000,,,IC50 [2]: 3100 nM
CO[C@H](C(=O)O)c1c(C)nc2ccc(Br)cc2c1-c1ccc(Cl)cc1,450,4700,,IC50 [2]: 28 nM
Cc1nc2ccc(Br)cc2c(-c2ccc(Cl)cc2)c1[C@H](OC(C)C)C(=O)O,130,280,,
Cc1nc2ccc(Br)cc2c(-c2ccc(Cl)cc2)c1[C@H](OC(C)(C)C)C(=O)O,78,150,610,Ratio EC50 [5]: 8
Cc1nc2ccc(F)cc2c(-c2ccc(Cl)cc2)c1[C@H](OC(C)(C)C)C(=O)O,28,61,70,
Cc1ccc2nc(C)c([C@H](OC(C)(C)C)C(=O)O)c(-c3ccc(Cl)cc3)c2c1,27,48,160,
Cc1nc2ccccc2c(-c2ccc(Cl)cc2)c1[C@H](OC(C)(C)C)C(=O)O,23,49,110,
Cc1nc2cc(F)ccc2c(-c2ccc(Cl)cc2)c1[C@H](OC(C)(C)C)C(=O)O,26,68,91,
Cc1nc2cc(Cl)ccc2c(-c2ccc(Cl)cc2)c1[C@H](OC(C)(C)C)C(=O)O,31,140,120,
Cc1ccc2c(-c3ccc(Cl)cc3)c([C@H](OC(C)(C)C)C(=O)O)c(C)nc2c1,13,40,130,half-life [6]: 0.417 h; fold change (FC) [7]: 25
Cc1ccc2c(-c3ccc4c(c3)CCCO4)c([C@H](OC(C)(C)C)C(=O)O)c(C)nc2c1,7,,22,half-life [6]: 1.1 h; fold change (FC) [7]: 66
Cc1ccc2c(-c3ccc4c(c3Cl)CCCO4)c([C@H](OC(C)(C)C)C(=O)O)c(C)nc2c1,2,,22,fold change (FC) [7]: 83
Cc1ccc2c(-c3ccc4c(c3Cl)NCCO4)c([C@H](OC(C)(C)C)C(=O)O)c(C)nc2c1,,,29,half-life [6]: 1.08 h; fold change (FC) [7]: 15
Cc1ccc2c(-c3cccc4cccnc34)c([C@H](OC(C)(C)C)C(=O)O)c(C)nc2c1,34,,300,half-life [6]: > 5 h; fold change (FC) [7]: 4
Cc1ccc2c(-c3ccc4c5c(ccnc35)CCO4)c([C@H](OC(C)(C)C)C(=O)O)c(C)nc2c1,6,,21,half-life [6]: 3.5 h; fold change (FC) [7]: 4.7
Cc1nc2ccccc2c(-c2ccc3c4c(ccnc24)CCO3)c1[C@H](OC(C)(C)C)C(=O)O [BI-224436],11,,,half-life [6]: 3.5 h; fold change (FC) [7]: 2.1; EC50 [8]: 11 nM; EC50 [9]: 11 nM; EC50 [10]: 11 nM; EC50 [11]: 11 nM; EC50 [12]: 11 nM; half-life [13]: > 5 h; Papp [14]: 14 ×10⁻⁶ cm/s; IC50 (Cytochrome P450 3A4): 23000 nM; IC50 (Cytochrome P450 2D6): > 30000 nM; solubility [15]: > 850 µg/mL; half-life [16]: 8.8 h; bioavailability [17]: 54%
